Measurements from ChEMBL document CHEMBL1145787, “Synthesis and structure-activity relationship of N-substituted 4-arylsulfonylpiperidine-4-hydroxamic acids as novel, orally active matrix metalloproteinase inhibitors for the treatment of osteoarthritis” (J Med Chem, 2003).

What was measured:
[1] = target: T1, Disintegrin and metalloproteinase domain-containing protein 17 (Homo sapiens, UniProt P78536); assay: Inhibition of Tumor necrosis factor alpha converting enzyme (TACE) at 10 uM
In short: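 Dose–response curves were not generated when inhibition was below 60% at 10 μM.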

[2] = In vivo inhibitory activity against Matrix metalloprotease enzyme by dialysis implant assay, value is relative to activity of CGS-27023 (35+/-3) at 25 mg/kg. po; format: functional
Collagenase 3 = Collagenase 3 (Homo sapiens, UniProt P45452)
Interstitial collagenase = target: T2, Interstitial collagenase (Homo sapiens, UniProt P03956); assay: In vitro inhibitory activity against matrix metalloprotease-1
T2 sequence (P03956 whole entry): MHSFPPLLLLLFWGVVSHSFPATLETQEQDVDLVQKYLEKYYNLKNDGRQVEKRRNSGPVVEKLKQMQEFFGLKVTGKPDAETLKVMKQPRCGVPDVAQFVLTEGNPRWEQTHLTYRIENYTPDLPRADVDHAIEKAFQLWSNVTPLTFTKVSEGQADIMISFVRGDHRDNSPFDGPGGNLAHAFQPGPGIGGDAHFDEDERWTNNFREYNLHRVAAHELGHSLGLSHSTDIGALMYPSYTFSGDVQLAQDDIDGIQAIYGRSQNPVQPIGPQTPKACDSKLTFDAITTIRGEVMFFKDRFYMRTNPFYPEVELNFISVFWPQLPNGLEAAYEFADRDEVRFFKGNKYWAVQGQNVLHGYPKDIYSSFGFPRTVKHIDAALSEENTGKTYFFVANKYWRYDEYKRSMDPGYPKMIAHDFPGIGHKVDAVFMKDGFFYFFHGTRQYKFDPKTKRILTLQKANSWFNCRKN

[3] = target: Matrix metalloproteinase-9 (Homo sapiens, UniProt P14780); assay: In vitro inhibitory activity against matrix metalloprotease-9.
[4] = target: T1, Disintegrin and metalloproteinase domain-containing protein 17
[5] = In vivo inhibition of Matrix metalloprotease enzyme by Sponge-wrapped cartilage assay, value are relative to activity of RS-130830 (27+/-3) at 10 mg/kg. po. bid; format: functional
[6] = In vivo inhibitory activity against Matrix metalloprotease enzyme by dialysis implant assay, value are relative to activity of CGS-27023 (64+/-3) at 25 mg/kg. po; format: functional
[7] = In vivo inhibitory activity against Matrix metalloprotease enzyme by dialysis implant assay, value is relative to activity of CGS-27023 (53+/-3) at 25 mg/kg. po; format: functional
[8] = target: T1, Disintegrin and metalloproteinase domain-containing protein 17; assay: In vitro inhibitory activity against tumor necrosis factor alpha converting enzyme (TACE).
[9] = In vivo inhibitory activity against Matrix metalloprotease enzyme by dialysis implant assay, value are relative to activity of CGS-27023 (71+/-2) at 25 mg/kg. po; format: functional
[10] = In vivo inhibitory activity against Matrix metalloprotease enzyme by dialysis implant assay, value are relative to activity of CGS-27023 (41+/-4) at 25 mg/kg. po; format: functional

Matrix metalloproteinase-9, sequence (P14780 whole entry, the tested form may be a part): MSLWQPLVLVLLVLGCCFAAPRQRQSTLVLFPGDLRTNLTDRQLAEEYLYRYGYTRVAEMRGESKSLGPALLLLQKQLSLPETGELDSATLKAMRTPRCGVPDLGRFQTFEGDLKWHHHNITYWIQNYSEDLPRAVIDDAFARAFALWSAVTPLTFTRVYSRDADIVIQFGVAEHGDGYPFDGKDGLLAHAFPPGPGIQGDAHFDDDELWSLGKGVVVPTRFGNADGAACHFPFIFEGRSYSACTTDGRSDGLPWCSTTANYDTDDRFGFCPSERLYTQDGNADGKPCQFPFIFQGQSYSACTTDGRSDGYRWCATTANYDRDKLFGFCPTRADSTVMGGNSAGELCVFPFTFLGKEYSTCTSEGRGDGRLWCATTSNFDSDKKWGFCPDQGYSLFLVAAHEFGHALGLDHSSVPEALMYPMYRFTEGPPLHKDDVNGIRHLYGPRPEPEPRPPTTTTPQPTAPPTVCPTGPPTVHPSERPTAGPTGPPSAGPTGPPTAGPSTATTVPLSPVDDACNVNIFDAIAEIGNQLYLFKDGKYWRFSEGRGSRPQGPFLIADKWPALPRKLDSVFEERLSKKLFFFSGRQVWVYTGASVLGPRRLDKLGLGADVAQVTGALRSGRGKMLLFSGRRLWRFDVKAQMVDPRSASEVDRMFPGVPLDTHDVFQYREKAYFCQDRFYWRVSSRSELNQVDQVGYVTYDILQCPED
T1 sequence (P78536 whole entry, the tested form may be a part): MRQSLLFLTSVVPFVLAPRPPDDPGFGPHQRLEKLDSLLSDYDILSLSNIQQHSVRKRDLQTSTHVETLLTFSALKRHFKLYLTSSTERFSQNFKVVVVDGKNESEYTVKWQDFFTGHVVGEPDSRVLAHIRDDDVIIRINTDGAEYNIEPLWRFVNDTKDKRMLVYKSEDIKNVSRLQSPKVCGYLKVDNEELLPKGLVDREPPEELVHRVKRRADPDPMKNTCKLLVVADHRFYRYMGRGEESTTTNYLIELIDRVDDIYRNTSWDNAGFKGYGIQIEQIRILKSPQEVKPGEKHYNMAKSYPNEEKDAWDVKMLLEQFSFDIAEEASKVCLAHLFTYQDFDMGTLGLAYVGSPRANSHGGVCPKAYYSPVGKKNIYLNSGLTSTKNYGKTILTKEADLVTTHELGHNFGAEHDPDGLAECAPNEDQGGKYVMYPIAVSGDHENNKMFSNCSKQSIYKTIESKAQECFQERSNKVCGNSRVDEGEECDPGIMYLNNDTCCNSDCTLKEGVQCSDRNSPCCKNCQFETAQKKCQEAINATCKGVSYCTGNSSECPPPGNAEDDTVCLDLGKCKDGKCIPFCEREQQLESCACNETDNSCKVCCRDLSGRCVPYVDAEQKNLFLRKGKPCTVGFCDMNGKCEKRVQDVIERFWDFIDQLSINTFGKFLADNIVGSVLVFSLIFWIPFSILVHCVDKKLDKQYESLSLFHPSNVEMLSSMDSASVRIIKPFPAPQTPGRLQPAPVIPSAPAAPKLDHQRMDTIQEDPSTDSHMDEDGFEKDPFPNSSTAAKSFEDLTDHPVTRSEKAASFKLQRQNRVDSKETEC

| SMILES | IC50 (Collagenase 3) | IC50 (Interstitial collagenase) | IC50 [3] | IC50 [8] | also measured |
| --- | --- | --- | --- | --- | --- |
| CCCCOc1ccc(S(=O)(=O)C2(C(=O)NO)CCN(Cc3ccc(F)cc3)CC2)cc1 | 0.005 µM | – | – | – | inhibition [1]: 39%; inhibition in vivo at 25 mg/kg [2]: 48% |
| CCC(CC)Oc1ccc(S(=O)(=O)C2(C(=O)NO)CCN(Cc3ccccc3)CC2)cc1 | 0.005 µM | 3.16 µM | 0.014 µM | – | IC50 [4]: 0.039 µM; inhibition in vivo at 10 mg/kg [5]: 27%; inhibition in vivo at 25 mg/kg [6]: 68% |
| COc1ccc(S(=O)(=O)C2(C(=O)NO)CCN(CCCc3ccccc3)CC2)cc1 | – | – | 0.013 µM | – | inhibition in vivo at 25 mg/kg [7]: 9% |
| O=C(NO)C1(S(=O)(=O)c2ccc(-c3ccco3)cc2)CCN(Cc2ccccc2)CC1 | – | 0.04 µM | 0.003 µM | 0.416 µM | inhibition in vivo at 25 mg/kg [9]: 95% |
| COc1ccc(S(=O)(=O)C2(C(=O)NO)CCN(Cc3ccc(-c4cccs4)cc3)CC2)cc1 | 0.003 µM | 0.531 µM | 0.011 µM | 0.273 µM | inhibition in vivo at 25 mg/kg [10]: 12% |
